Source: paper PMC8639468 (The Journal of Biological Chemistry, 2021)
Where no end group is shown, it is not given here.

Tested on: not listed separately
Assay: MTT cytotoxicity assay
Type: cell-based
Details: human, HeLa cells
How it was run: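 HeLa cells (1×10^4/well) grown 24 h, then exposed to serially diluted peptides for 1 h at 37 °C. Peptide removed; MTT added (5 mg/ml stock in PBS) in fresh medium for 4 h at 37 °C. Formazan dissolved in DMSO and read at 490 nm. Lethality = (Acon − A)/(Acon − Abl), using untreated cells and cell-free blank. IC50 from semilog curves, three independent measurements.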

**Q.** For ILILILAAKLAKALKKEAKALK-NH2 [LP5], which IC50 at 1 h is on record?
**A.** 13 µM

**Q.** Which IC50 at 1 h does the source give for ILILAAKLLKALKKEAKLLK-NH2 [LP3] here?
**A.** 12.5 µM

**Q.** Which IC50 at 1 h does the source give for ILILAAKLAKALKKEAKALK-NH2 [LP4] here?
**A.** > 128 µM

**Q.** With KLLKLLKKELKLLK-NH2 [LP1] as the substance, how does the IC50 at 1 h read?
**A.** > 128 µM

**Q.** For ILILAAKLLKLLKKELKLLK-NH2 [LP2], which IC50 at 1 h is on record?
**A.** 1.3 µM

Tested on: HeLa cells
Assay: Saporin cytosolic delivery, MTT lethality
Type: cell-based
Details: SAP 10, 20, 50 μg/ml alone, 60 min
How it was run: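 HeLa seeded at 1×10^4 cells/well and grown 24 h. Cells exposed to saporin, with or without vehicle peptide, for 1 h at 37 °C. After two PBS washes, cells kept in DMEM for 6 h at 37 °C. Viability read by MTT: formazan in DMSO at 490 nm, lethality calculated against untreated cells and cell-free blank.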

**Q.** With “SAP: membrane-impermeable ribosome-inactivation protein, 28.6 kDa cargo” as the substance, how does the “cell survival with saporin alone” value read?
**A.** barely affected
